Assay results of several laboratories.
Target: Dual specificity protein kinase TTK (TTK, Homo sapiens, UniProt P33981)
Residues used in one study (P33981 1-857): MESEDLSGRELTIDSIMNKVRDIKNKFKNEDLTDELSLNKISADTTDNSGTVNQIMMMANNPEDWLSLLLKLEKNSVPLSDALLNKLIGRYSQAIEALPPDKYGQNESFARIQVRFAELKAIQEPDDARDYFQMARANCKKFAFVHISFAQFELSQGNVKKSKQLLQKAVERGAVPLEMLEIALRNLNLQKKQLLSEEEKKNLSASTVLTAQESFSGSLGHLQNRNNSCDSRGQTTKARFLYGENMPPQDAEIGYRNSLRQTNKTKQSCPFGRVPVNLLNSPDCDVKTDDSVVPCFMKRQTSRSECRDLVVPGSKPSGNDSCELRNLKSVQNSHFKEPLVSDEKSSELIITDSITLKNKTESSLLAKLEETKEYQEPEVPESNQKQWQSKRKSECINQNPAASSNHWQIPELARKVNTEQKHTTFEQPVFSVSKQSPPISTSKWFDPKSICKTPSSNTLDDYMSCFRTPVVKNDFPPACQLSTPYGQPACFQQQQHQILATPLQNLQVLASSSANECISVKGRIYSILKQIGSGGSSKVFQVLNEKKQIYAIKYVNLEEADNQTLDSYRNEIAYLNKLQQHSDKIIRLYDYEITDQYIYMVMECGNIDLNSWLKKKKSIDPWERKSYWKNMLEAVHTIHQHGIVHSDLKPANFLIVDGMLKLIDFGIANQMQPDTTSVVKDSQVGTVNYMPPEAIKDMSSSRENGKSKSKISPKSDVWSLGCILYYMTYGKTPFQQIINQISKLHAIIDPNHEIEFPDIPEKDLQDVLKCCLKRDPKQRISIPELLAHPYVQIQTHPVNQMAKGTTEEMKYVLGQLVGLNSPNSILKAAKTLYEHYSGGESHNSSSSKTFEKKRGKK

SMILES | effect on | technique | tested at | remaining binding
N#CC1(c2ccccn2)CCN(Cc2cc(C(=O)N3CCCC3)c(=O)n3ccccc23)CC1 | cell-free assay | competition with immobilised ligand | 1 µM | 98%
N[C@H]1CCN(c2nccc(-c3cnn4ncccc34)n2)C1 | binding | – | 1 µM | 93%
COc1cnc(Nc2cccc(S(N)(=O)=O)c2)nc1N1CCN(c2ccccc2)CC1 | binding | competition with immobilised ligand | 1 µM | 83%
c1cnn2ncc(-c3ccnc(N4CCC45COC5)n3)c2c1 | binding | – | 1 µM | 61%
CCOC(=O)c1cc2cc(-c3cc(C(=O)NCc4ccc(C(=O)O)cc4)nn3C)ccc2[nH]1 | cell-free assay | competition with immobilised ligand | 0.1 µM | 93%
C=CC(=O)N1CCC(C(=O)NCC(=O)N2CCN(c3nc(-c4cnc(N)nc4C(F)F)nc(N4CCOCC4)n3)CC2)CC1 | binding | competition with immobilised ligand | 1 µM | 92%
Nc1ncc2c(n1)-c1c([nH]c3ccc(C#CC4CC4)cc13)CCCC2 | binding | competition with immobilised ligand | 1 µM | 100%
O=C(NCC1CCOCC1)c1n[nH]cc1NC(=O)c1c(F)cccc1F | binding | competition with immobilised ligand | 1 µM | 84%
FC(F)(F)Oc1cccc(-c2cnc3ccc(-c4ccncc4)nn23)c1 | binding | competition with immobilised ligand | 5 µM | 53%
O=C(c1ccc(Nc2ncc(Cl)c(-c3ccc(Cl)s3)n2)cc1)N1CCC(N2CCCC2)CC1 | binding | competition with immobilised ligand | 1 µM | 26%
CN(c1nccc(-c2cnn3ncccc23)n1)C1CC1 | binding | – | 1 µM | 69%
O=C(c1ccc(Nc2nccc(-c3cc4ccccc4s3)n2)cc1)N1CCC(N2CCCC2)CC1 | binding | competition with immobilised ligand | 1 µM | 57%
CO[C@@H](C)c1c(Nc2ccc([C@H](N(C)C(=O)C3CCS(=O)(=O)CC3)C(F)(F)F)cc2)cnc2cc(Cl)nn12 | cell-free assay | competition with immobilised ligand | 1 µM | 77%
C[C@H]1CCN(c2nccc(-c3cnn4ncccc34)n2)C1 | binding | – | 1 µM | 34%
C[C@@H](c1ccc(-n2cnc3c(N)ncnc32)cc1)N1CCc2nn(C)c(Cc3ccccc3)c2C1=O | binding | competition with immobilised ligand | 0.1 µM | 85%
O=C(N[C@H]1CCCCC/C=C\C2C[C@@]2(C(=O)O)NC(=O)[C@@H]2C[C@@H](Oc3ccncc3)CN2C1=O)OC1CCCC1 (stereo partly drawn) | binding | competition with immobilised ligand | 1 µM | 79%
CN(C)c1nccc(-c2cnc3ncccn23)n1 | binding | – | 1 µM | 74%
CCCCN(CCCC)C(=O)CN1C[C@H](c2cc(OC)c3c(c2)OCO3)[C@@H](C(=O)O)[C@@H]1CC(C)(C)CCC | cell-free assay | competition with immobilised ligand | 1 µM | 100%
O=C(NCCCN1CCOCC1)c1ccc(Nc2ncc(Cl)c(-c3ccc(Cl)s3)n2)cc1 | binding | competition with immobilised ligand | 1 µM | 58%
Cc1cnn2ncc(-c3ccnc(N(C)C)n3)c2c1 | binding | – | 1 µM | 100%
NS(=O)(=O)c1cc(NC(=O)Cc2ccccc2)ccc1Oc1cccc(Cl)c1 | cell-free assay | competition with immobilised ligand | 1 µM | 91%
